Test results: ChEMBL document CHEMBL4118054, “Tamarixetin 3-O-β-d-Glucopyranoside from Azadirachta indica Leaves: Gastroprotective Role through Inhibition of Matrix Metalloproteinase-9 Activity in Mice” (J Nat Prod, 2017)
Active and inactive are the calls of the source. The calls are words filed in the database; no cut-off is given here.

Assays:
Mus musculus [1] = experiment: Antiulcerogenic activity in indomethacin-induced gastric ulceration Balb/c mouse model assessed as gastric damage index at 15 mg/kg, po administered 30 mins prior to indomethacin challenge measured after 4 hrs by H and E staining based microscopic method (reference value: 40 +/- 7); assay type: functional
Procedure, shortened: (§1)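 Same indomethacin model (80 mg/kg b.w. oral, test agent 15 or 25 mg/kg b.w. oral 30 min prior, sacrifice at 4 h). Stomach pieces fixed in 4% paraformaldehyde, paraffin-embedded, ~5 μm sections H&E stained. Damage index scored blind as percentage of the gastric corpus circumference showing hemorrhage or epithelial disruption; submucosal infiltrating cells and epithelial continuity inspected microscopically.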

[2] = biological target: T1, Matrix metalloproteinase-9 (Homo sapiens, UniProt P14780); experiment: Residual activity of recombinant human full length MMP9 at 125 uM preincubated for 1 hr followed by gelatin addition measured after 18 hrs by SDS-PAGE analysis relative to control
Mus musculus [3] = experiment: (§2) Antiulcerogenic activity in indomethacin-induced gastric ulceration Balb/c mouse model assessed as decrease in visible gastric hemorrhagic lesions in fundic stomach by measuring ulcer index at 25 mg/kg, po administered 30 mins prior to indomethacin challenge measured after 4 hrs (reference value: 35 +/- 7.5); assay type: functional
[4] = biological target: T1, Matrix metalloproteinase-9; experiment: Residual activity of recombinant human full length MMP9 at 250 uM preincubated for 1 hr followed by gelatin addition measured after 18 hrs by SDS-PAGE analysis relative to control
[5] = biological target: T1, Matrix metalloproteinase-9; experiment: Inhibition of recombinant human full length MMP9 preincubated for 1 hr followed by gelatin addition measured after 18 hrs by SDS-PAGE analysis
Procedure, shortened: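 Full-length recombinant human MMP-9 (~5 μg) incubated 1 h at room temperature with 0−500 μM test agent, then run on nonreducing 8% SDS-PAGE with 1 mg/mL gelatin. Gels washed in 2.5% Triton X-100, incubated 18 h at 37 °C in 40 mM Tris-HCl pH 7.4, 200 mM NaCl, 10 mM CaCl2, Coomassie stained; lysis bands quantified by densitometry against untreated enzyme. IC50 taken from activity change versus concentration, saturation set as 100%.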

[6] = biological target: T1, Matrix metalloproteinase-9; experiment: Binding affinity to human full length MMP9 by CD spectral analysis
Procedure, shortened: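 Near-UV/visible CD spectra (240−700 nm), 1.0 mm quartz cell, under nitrogen at room temperature in aqueous buffer. Ligand held at 100 μM (from 10 mM methanol stock) while MMP-9 varied 0−333 nM. Kd at half-saturation derived from a double-reciprocal plot of Δθ against MMP-9 concentration.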

Mus musculus [7] = experiment: as §2, with “15” for “25”; assay type: functional
Mus musculus [8] = experiment: Antiulcerogenic activity in indomethacin-induced gastric ulceration Balb/c mouse model assessed as restoration of intact epithelial layer in stomach at 15 to 25 mg/kg, po administered 30 mins prior to indomethacin challenge measured after 4 hrs by H and E staining based microscopic method; assay type: functional, organism-based; procedure, shortened: as §1
[9] = biological target: T1, Matrix metalloproteinase-9; experiment: Residual activity of recombinant human full length MMP9 at 60 uM preincubated for 1 hr followed by gelatin addition measured after 18 hrs by SDS-PAGE analysis relative to control
Mus musculus [10] = experiment: In vivo inhibition of MMP9 in indomethacin-induced gastric ulceration Balb/c mouse model assessed as reduction in indomethacin-induced ProMMP9 activity in gastric tissue administered orally 30 mins prior to indomethacin challenge measured after 4 hrs by gelatin zymographic method; assay type: functional, organism-based
Procedure, shortened: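 Gastric tissue from the indomethacin model (test agent orally 15 or 25 mg/kg b.w., 30 min before indomethacin, 4 h) minced at 4 °C in PBS with protease inhibitors, spun 12000g 15 min. PBS extract (70 μg protein/lane, Lowry) run on 8% SDS-PAGE with 1 mg/mL gelatin, nonreducing. Gels washed in 2.5% Triton X-100, incubated 18 h at 37 °C in 40 mM Tris-HCl pH 7.4, 0.2 M NaCl, 10 mM CaCl2, Coomassie stained, densitometry.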

Mus musculus [11] = experiment: Antiulcerogenic activity in indomethacin-induced gastric ulceration Balb/c mouse model assessed as decrease in visible gastric hemorrhagic lesions in fundic stomach administered orally 30 mins prior to indomethacin challenge measured after 4 hrs; assay type: functional, organism-based
Mus musculus [12] = experiment: Antiulcerogenic activity in indomethacin-induced gastric ulceration Balb/c mouse model assessed as infilteration of inflammatory cells at submucosal layer at 15 to 25 mg/kg, po administered 30 mins prior to indomethacin challenge measured after 4 hrs by H and E staining based microscopic method; assay type: functional, organism-based; procedure, shortened: as §1
Mus musculus [13] = experiment: Toxicity in indomethacin-induced gastric ulceration Balb/c mouse model assessed as alteration in gastric tissue at 15 to 25 mg/kg, po administered 30 mins prior to indomethacin challenge measured after 4 hrs; assay type: organism-based; conditions: in vivo
[14] = biological target: T1, Matrix metalloproteinase-9; experiment: Binding affinity to human full length MMP9 assessed as decrease in cotton effects of compound up to 500 uM by CD spectral analysis
Mus musculus [15] = experiment: Antiulcerogenic activity in indomethacin-induced gastric ulceration Balb/c mouse model assessed as gastric damage index at 25 mg/kg, po administered 30 mins prior to indomethacin challenge measured after 4 hrs by H and E staining based microscopic method (reference value: 40 +/- 7); assay type: functional; procedure, shortened: as §1

T1 sequence (P14780 whole entry): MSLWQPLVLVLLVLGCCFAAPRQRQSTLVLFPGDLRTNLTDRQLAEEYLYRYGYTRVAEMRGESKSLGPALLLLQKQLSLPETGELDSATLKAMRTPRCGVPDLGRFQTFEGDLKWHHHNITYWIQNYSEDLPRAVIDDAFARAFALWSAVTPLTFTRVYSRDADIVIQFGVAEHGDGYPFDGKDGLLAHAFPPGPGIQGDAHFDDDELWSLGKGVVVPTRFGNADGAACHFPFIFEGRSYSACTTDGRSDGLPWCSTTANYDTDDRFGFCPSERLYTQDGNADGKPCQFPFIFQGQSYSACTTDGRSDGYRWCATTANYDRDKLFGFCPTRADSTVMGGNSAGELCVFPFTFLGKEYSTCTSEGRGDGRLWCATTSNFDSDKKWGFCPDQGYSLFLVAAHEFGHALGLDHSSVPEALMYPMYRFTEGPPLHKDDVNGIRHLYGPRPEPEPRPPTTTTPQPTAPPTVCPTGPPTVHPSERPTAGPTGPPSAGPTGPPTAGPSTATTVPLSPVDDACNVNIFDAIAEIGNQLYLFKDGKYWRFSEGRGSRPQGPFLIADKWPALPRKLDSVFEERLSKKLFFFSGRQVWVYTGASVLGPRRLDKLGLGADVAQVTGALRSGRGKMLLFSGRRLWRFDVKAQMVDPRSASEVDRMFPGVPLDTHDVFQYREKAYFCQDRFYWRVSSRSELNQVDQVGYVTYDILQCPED

residual activity [2]: 45% | residual activity [4]: 40% | IC50 [5]: 50 µM | inhibition [5]: Dose-dependent effect | Kd [6]: 0.1 µM | residual activity [9]: 60% | Activity [14]: Active
Structure (SMILES): COc1ccc(-c2oc3cc(O)cc(O)c3c(=O)c2O[C@@H]2O[C@H](CO)[C@@H](O)[C@H](O)[C@H]2O)cc1O
Activity_index (Mus musculus [1]): 10 | UI (Mus musculus [3]): 5 | UI (Mus musculus [7]): 8 | Activity (Mus musculus [8]): Active | inhibition (Mus musculus [10]): Dose-dependent effect | Activity (Mus musculus [11]): Dose-dependent effect | Activity (Mus musculus [12]): Active | Activity (Mus musculus [13]): Non-Toxic | Activity_index (Mus musculus [15]): 5
